# Experimental data reported in ChEMBL document CHEMBL3286143, “Minimizing the Contribution of Enterohepatic Recirculation to Clearance in Rat for the NCINI Class of Inhibitors of HIV” (ACS Med Chem Lett, 2014).
# Tests used:
# Rattus norvegicus = organism: Rattus norvegicus; test: Clearance in rat; type: ADME, organism-based; details: in vivo
# [1] = Half life in bile duct cannulated rat; type: ADME, organism-based; details: in vivo
# [2] = test system: Human immunodeficiency virus 1; test: Antiviral activity against HIV-1 NL4.3-HxB2 virus harboring integrase T124/T125 mutant relative to control in presence of 50% human serum; type: functional
# [3] = test system: Human immunodeficiency virus 1; test: Antiviral activity against HIV1 NL4.3 harboring integrase T124/T125 mutant relative to control in presence of 50% human serum; type: functional
# Method in brief: (§1)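 Serum shift for the same NL4.3 IN-variant viruses, from EC50 values measured with and without 50% human serum.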
# [4] = test system: Human immunodeficiency virus 1; test: Antiviral activity against HIV1 NL4.3 harboring integrase A124/T125 mutant relative to control in presence of 50% human serum; type: functional; method in brief: as §1
# [5] = test system: Human immunodeficiency virus 1; test: Antiviral activity against HIV1 NL4.3 harboring integrase A124/A125 mutant relative to control in presence of 50% human serum; type: functional; method in brief: as §1
# [6] = test system: Human immunodeficiency virus 1; test: Antiviral activity against HIV1 NL4.3 harboring integrase N124/T125 mutant relative to control in presence of 50% human serum; type: functional; method in brief: as §1
# [7] = test system: Human immunodeficiency virus 1; test: Antiviral activity against HIV1 NL4.3 harboring integrase N124/A125 mutant relative to control in presence of 50% human serum; type: functional; method in brief: as §1
# [8] = Half life in rat liver microsomes; type: ADME
# [9] = test system: Human immunodeficiency virus 1; test: Antiviral activity against HIV-1 NL4.3-HxB2 virus harboring integrase T124/T125 mutant; type: functional, organism-based; details: Human immunodeficiency virus 1, NL4.3-HxB2; pooled result: one value given for 4 cell lines, strains, targets or settings
# Cytochrome P450 2D6 = Cytochrome P450 2D6 (Homo sapiens, UniProt P10635); test: Inhibition of CYP2D6 (unknown origin); type: ADME
# Sequence of Cytochrome P450 2D6 (P10635 whole entry): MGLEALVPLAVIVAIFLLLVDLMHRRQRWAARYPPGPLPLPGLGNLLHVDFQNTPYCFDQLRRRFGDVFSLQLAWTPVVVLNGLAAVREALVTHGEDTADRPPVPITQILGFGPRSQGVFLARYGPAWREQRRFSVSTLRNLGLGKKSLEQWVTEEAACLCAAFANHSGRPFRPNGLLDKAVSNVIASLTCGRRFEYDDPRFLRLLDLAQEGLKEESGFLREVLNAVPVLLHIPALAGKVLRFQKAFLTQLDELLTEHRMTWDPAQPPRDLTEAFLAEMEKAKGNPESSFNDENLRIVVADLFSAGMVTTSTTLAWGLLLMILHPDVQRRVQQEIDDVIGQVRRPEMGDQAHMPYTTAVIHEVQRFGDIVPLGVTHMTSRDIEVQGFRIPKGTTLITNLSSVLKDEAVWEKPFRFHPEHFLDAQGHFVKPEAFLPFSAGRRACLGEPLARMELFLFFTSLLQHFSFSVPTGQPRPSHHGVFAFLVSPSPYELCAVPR
# [10] = Solubility of the compound at pH 6.8; type: physicochemical; details: buffer
# [11] = Drug excretion in bile duct cannulated rat bile after 3 hrs; type: ADME; details: read-out: Drug excretion
# Method in brief: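 Rats with cannulated bile ducts were dosed, and the fraction of compound excreted into bile was measured at the 3 h time point.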
# [12] = molecular target: T1, Human immunodeficiency virus type 1 integrase (Human immunodeficiency virus 1, UniProt Q7ZJM1); test: Apparent binding affinity to Trx-His-tagged HIV integrase; details: read-out: Kd(app)
# T1 sequence (Q7ZJM1 whole entry): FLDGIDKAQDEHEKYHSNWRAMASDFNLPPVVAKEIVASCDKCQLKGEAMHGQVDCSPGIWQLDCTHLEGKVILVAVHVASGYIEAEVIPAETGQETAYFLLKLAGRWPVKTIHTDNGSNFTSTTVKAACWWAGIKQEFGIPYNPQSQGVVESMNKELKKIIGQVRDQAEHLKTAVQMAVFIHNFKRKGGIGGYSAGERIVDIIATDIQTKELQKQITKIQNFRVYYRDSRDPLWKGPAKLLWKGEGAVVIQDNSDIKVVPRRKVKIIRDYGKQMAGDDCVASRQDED
# Method in brief: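 Apparent dissociation constant from the same displacement assay, run instead with a thioredoxin-tagged His6 integrase construct.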
# [13] = test system: Human immunodeficiency virus 1; test: Antiviral activity against HIV1 NL4.3 harboring integrase T124/T125 mutant; type: functional, organism-based; details: Human immunodeficiency virus 1, NL4.3
# Method in brief: (§2)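 Cell-based antiviral assay giving EC50 (nM) against wild-type NL4.3 (IN T124/T125) or recombinant NL4.3 engineered to carry the naturally polymorphic integrase residues at positions 124 and 125.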
# [14] = test system: Human immunodeficiency virus 1; test: Antiviral activity against HIV1 NL4.3 harboring integrase N124/T125 mutant; type: functional, organism-based; details: Human immunodeficiency virus 1, NL4.3; method in brief: as §2
# [15] = Half life in human liver microsomes; type: ADME
# [16] = molecular target: T1, Human immunodeficiency virus type 1 integrase; test: Apparent binding affinity to His-tagged HIV integrase; details: read-out: Kd(app)
# [17] = test system: Human immunodeficiency virus 1; test: Antiviral activity against HIV1 NL4.3 harboring integrase T124/A125 mutant; type: functional, organism-based; details: Human immunodeficiency virus 1, NL4.3; method in brief: as §2
# [18] = Half life in rat; type: ADME, organism-based; details: in vivo
# Cytochrome P450 3A4 = Cytochrome P450 3A4 (Homo sapiens, UniProt P08684); test: Inhibition of CYP3A4 (unknown origin); type: ADME
# Sequence of Cytochrome P450 3A4 (P08684 whole entry): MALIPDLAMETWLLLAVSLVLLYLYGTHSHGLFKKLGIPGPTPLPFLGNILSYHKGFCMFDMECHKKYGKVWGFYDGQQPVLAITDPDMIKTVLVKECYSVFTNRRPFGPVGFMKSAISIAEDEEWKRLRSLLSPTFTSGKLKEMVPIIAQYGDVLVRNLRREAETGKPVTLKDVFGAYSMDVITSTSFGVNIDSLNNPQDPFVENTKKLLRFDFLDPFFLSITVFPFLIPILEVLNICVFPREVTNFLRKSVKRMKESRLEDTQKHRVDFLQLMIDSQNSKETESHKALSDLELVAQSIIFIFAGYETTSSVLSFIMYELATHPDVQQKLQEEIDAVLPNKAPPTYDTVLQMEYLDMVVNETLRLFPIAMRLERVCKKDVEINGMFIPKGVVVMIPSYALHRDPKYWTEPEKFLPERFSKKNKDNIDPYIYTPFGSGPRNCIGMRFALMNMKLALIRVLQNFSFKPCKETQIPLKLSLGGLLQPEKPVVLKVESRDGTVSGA
# [19] = Apparent permeability in human Caco2 cells; type: ADME, cell-based; details: Caco-2
# [20] = Lipophilicity, log D of the compound at pH 7.4; type: physicochemical; details: buffer
# [21] = molecular target: Human immunodeficiency virus type 1 integrase (Human immunodeficiency virus 1) (UniProt Q7ZJM1); test: Ratio of app-Kd for Trx-His-tagged HIV integrase to His-tagged HIV integrase
# Sequence of Human immunodeficiency virus type 1 integrase (Human immunodeficiency virus 1) (Q7ZJM1 as listed by the source): as the sequence (Q7ZJM1 whole entry) above
SMILES,half-life [8] [h],Kd [12] [nM],EC50 [13] [nM],EC50 [14] [nM],half-life [15] [h],other results
Cc1nc2ccccc2c(-c2ccc3c4c(ccnc24)CCO3)c1[C@H](OC(C)(C)C)C(=O)O [BI-224436],> 5,–,–,–,–,CL (Rattus norvegicus): 0.7%; half-life [1]: 1.6 h; fold change (FC) [2]: 2.1; fold change (FC) [3]: 2.1; fold change (FC) [4]: 2.1; fold change (FC) [5]: 2.1; fold change (FC) [6]: 2.1; fold change (FC) [7]: 2.1; EC50 [9]: 11 nM; IC50 (Cytochrome P450 2D6): > 30000 nM; solubility [10]: > 850 µg/mL; dose excreted at 3 h [11]: 60%
"Cc1ccc(-c2nc(C)c([C@H](OC(C)(C)C)C(=O)O)c(-c3ccc4c(c3C)CCCO4)c2C)cc1C (single isomer, unassigned; atropisomer)",1.5,26,2.7,620,1.13,–
Cc1nc2ccccc2c(-c2ccc3c(c2)CCCO3)c1[C@H](OC(C)(C)C)C(=O)O,–,–,51,77,–,Kd [16]: 24 nM; EC50 [17]: 30 nM
Cc1nc(-c2cccc(-c3ccnn3C)c2)c(C)c(-c2ccc3c(c2)CCCO3)c1[C@H](OC(C)(C)C)C(=O)O,–,52,10,1000,–,–
Cc1noc(C)c1-c1ccc(-c2nc(C)c([C@H](OC(C)(C)C)C(=O)O)c(-c3ccc(Cl)cc3)c2C)cc1,2.67,50,7.7,810,3.83,CL (Rattus norvegicus): 0.6%; half-life [18]: 8.9 h; half-life [1]: 5.4 h; fold change (FC) [2]: 9.9; fold change (FC) [3]: 9.9; fold change (FC) [4]: 9.9; fold change (FC) [5]: 9.9; fold change (FC) [6]: 9.9; fold change (FC) [7]: 9.9; EC50 [9]: 6.5 nM; IC50 (Cytochrome P450 3A4): 17000 nM; Papp [19]: 17 ×10⁻⁶ cm/s; IC50 (Cytochrome P450 2D6): > 30000 nM; logD [20]: 3.1; solubility [10]: 250 µg/mL; dose excreted at 3 h [11]: 22%
Cc1nc(-c2cccc(-c3cnn(C)c3)c2)c(C)c(-c2ccc3c(c2)CCCO3)c1[C@H](OC(C)(C)C)C(=O)O,–,59,24,920,–,–
Cc1nc(-c2ccccc2)c(C)c(-c2ccc3c(c2)CCCO3)c1[C@H](OC(C)(C)C)C(=O)O,–,40,68,800,0.533,Kd [16]: 1000 nM; Ratio [21]: 25; EC50 [17]: 78 nM
Cc1nc2c(c(-c3ccc4c(c3)CCCO4)c1[C@H](OC(C)(C)C)C(=O)O)Cc1ccccc1-2,–,–,72,34,–,Kd [16]: 160 nM; EC50 [17]: 110 nM
"Cc1ccc(-c2nc(C)c([C@H](OC(C)(C)C)C(=O)O)c(-c3ccc4c(c3Cl)NCCO4)c2C)cc1C (single isomer, unassigned; atropisomer)",0.933,28,3.3,830,1.7,–
Cc1noc(C)c1-c1ccc(-c2nc(C)c([C@H](OC(C)(C)C)C(=O)O)c(-c3ccc4c(c3)CCCO4)c2C)cc1,–,–,5.5,390,–,–
Cc1nc2c(c(-c3ccc4c(c3)CCCO4)c1[C@H](OC(C)(C)C)C(=O)O)CCCc1ccccc1-2,–,–,560,–,–,Kd [16]: 1100 nM
Cc1cc(-c2nc(C)c([C@H](OC(C)(C)C)C(=O)O)c(-c3ccc4c(c3)CCCO4)c2C)ccc1Cl,–,17,5.8,960,0.717,–
Cc1ccc(-c2nc(C)c([C@H](OC(C)(C)C)C(=O)O)c(-c3ccc4c(c3)CCCO4)c2C)cc1,–,31,18,1400,0.717,–
Cc1nc(-c2ccc(-c3ccncc3)cc2)c(C)c(-c2ccc3c(c2)CCCO3)c1[C@H](OC(C)(C)C)C(=O)O,–,24,23,150,–,–
Cc1ccc(-c2nc(C)c([C@H](OC(C)(C)C)C(=O)O)c(-c3ccc4c(c3)CCCO4)c2C)cc1C,1.83,27,11,1400,0.567,–
Cc1nc2c(ccc3ccccc32)c(-c2ccc3c(c2)CCCO3)c1[C@H](OC(C)(C)C)C(=O)O,–,–,62,–,–,Kd [16]: 180 nM; EC50 [17]: 63 nM
Cc1noc(C)c1-c1ccc(-c2nc(C)c([C@H](OC(C)(C)C)C(=O)O)c(-c3ccc4c(c3)CCCO4)c2C)c(F)c1,–,35,7.3,830,1,–
Cc1cccc(-c2nc(C)c([C@H](OC(C)(C)C)C(=O)O)c(-c3ccc4c(c3)CCCO4)c2C)c1,–,–,23,1100,–,–
Cc1ccc(-c2nc(C)c([C@H](OC(C)(C)C)C(=O)O)c(-c3ccc(Cl)cc3)c2C)cc1C,0.85,40,14,2700,1.28,–
